Experimental data taken from the RNAGym collection of RNA variant scans (doi:10.1101/gad.245936.114).
This sample holds only a part of the variants without activity.

B1: tRNA (parent)
chain: CUCUCGGUAGCCAAGUUGGUUUAAGGCGCAAGACUUUAAUUUAUCACUACGAAAUCUUGAGAUCGGGCGUUCGACUCGCCCCCGGGAGAUUUUUUCCUCGAGCAA

Variants of: B1
Assay: nonsense suppression (GFP-seq) (ratio to wild type); higher = more function; SUP4oc tRNA, yeast GFP reporter sort-seq
Summary of the method: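 Sorted GFP/RFP bins of yeast were each Illumina-sequenced with a phred ≥30 cutoff; the cells held a genome-integrated ochre-suppressor tRNA variant from a library with ~3% random mutations, a galactose-driven GFP ochre reporter, and RFP. Culture was in raffinose/galactose medium containing 80 mg/L adenine. Nonsense suppression, termed GFPSEQ, is the median GFP/RFP of the bins weighted by each variant's estimated cell share per bin, relative to the unmutated parent tRNA, for variants reaching ≥100 reads and ≥30 cells.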
With C1A C11U C12U A14U A62U the nonsense suppression was no more than 0.026. C1U C56A U76C showed a nonsense suppression of no more than 0.026. U2G U20A U63C U76C showed a nonsense suppression of no more than 0.026. Work on C1G U58C A62U G78U yielded a nonsense suppression of no more than 0.026. Variant U2C C12G has a nonsense suppression of no more than 0.026. Variant C1G A54G U63G U70G has a nonsense suppression of no more than 0.026. U2C C27A C82U showed a nonsense suppression of no more than 0.026. U2A U4G showed a nonsense suppression of 0.203. U2A U4A gave a nonsense suppression of 0.0323. U2C G88A showed a nonsense suppression of no more than 0.026. For U2G C27U A30G C79U C83A, the nonsense suppression was no more than 0.026. C3G U20G G69A U70C showed a nonsense suppression of no more than 0.026. In the case of C1U U17C C81G, the nonsense suppression is reported as no more than 0.026. Variant C1A A54G U58C U71C has a nonsense suppression of no more than 0.026. For C1A U2G G19A G32C A89G, the nonsense suppression was no more than 0.026. Work on U2A G84A A89G yielded a nonsense suppression of no more than 0.026. With C1G U55C the nonsense suppression was 0.0398. For C1A G26C, the nonsense suppression was no more than 0.026. For U2A U63C G84U, the nonsense suppression was no more than 0.026. C3G A74G gave a nonsense suppression of no more than 0.026. C1G A24U G28A A74C C81A A89G gave a nonsense suppression of no more than 0.026. C1G U8C U55G G69C showed a nonsense suppression of no more than 0.026. C1G G25A G65A C83G showed a nonsense suppression of no more than 0.026. Work on C1U G7U G15A U35A A62G yielded a nonsense suppression of no more than 0.026. In the case of C3G C27U U57C G59A G61A, the nonsense suppression is reported as no more than 0.026. For U2C A14U U57C, the nonsense suppression was no more than 0.026. In the case of C1G G25A U35C, the nonsense suppression is reported as no more than 0.026. C1A U16A G88C gave a nonsense suppression of no more than 0.026. In the case of C1G A31U G88A, the nonsense suppression is reported as no more than 0.026. C3U A30G C34U showed a nonsense suppression of no more than 0.026. Variant C3A G65A C68U G86U has a nonsense suppression of no more than 0.026. C3G A33U C34U A62G G67C gave a nonsense suppression of no more than 0.026. U2C G26U U76A showed a nonsense suppression of no more than 0.026. Work on C3A U70G yielded a nonsense suppression of no more than 0.026. Variant U2C A31G has a nonsense suppression of 0.0356. In the case of C1A U8G C12U A14C G85U, the nonsense suppression is reported as no more than 0.026. U2C C5A C75U C83A gave a nonsense suppression of no more than 0.026. Variant C3G G78A has a nonsense suppression of no more than 0.026. C1A C3G U58A C68G gave a nonsense suppression of no more than 0.026. C1G G7A G66C A74C showed a nonsense suppression of no more than 0.026. Variant C3U A13G C34G has a nonsense suppression of 0.439. For U2A A60G, the nonsense suppression was 0.0755. C3G A23G C27U C81A C83A G86A showed a nonsense suppression of no more than 0.026. C1A A24C A60C U63G C72G C77G gave a nonsense suppression of no more than 0.026. With C1A G73A the nonsense suppression was 0.112. In the case of C1U G85C A89C, the nonsense suppression is reported as no more than 0.026. In the case of C3G C29G A54U, the nonsense suppression is reported as no more than 0.026. Work on C1U C3U C64G G69U yielded a nonsense suppression of no more than 0.026. In the case of C3G G85U, the nonsense suppression is reported as 0.0369. U2C G19C U35A showed a nonsense suppression of no more than 0.026. For C3U A33U, the nonsense suppression was 0.027. U2C U4G gave a nonsense suppression of 0.0326. With U2C U4C the nonsense suppression was 1.01. For U2G A14C G84C, the nonsense suppression was no more than 0.026. With C3G A24C A31C the nonsense suppression was no more than 0.026. U2C G86A gave a nonsense suppression of no more than 0.026. Variant C1U G6C G10U U58C has a nonsense suppression of no more than 0.026. In the case of C1A C5G A13G G18C A54U G65C, the nonsense suppression is reported as no more than 0.026. U2A U4A G7A gave a nonsense suppression of no more than 0.026. With C1A G18C the nonsense suppression was no more than 0.026. For C1A G86C, the nonsense suppression was no more than 0.026. U2A U55C showed a nonsense suppression of 0.0451. U2G C3U C27G G66A U70C gave a nonsense suppression of no more than 0.026. Work on C3A G15U G25A yielded a nonsense suppression of no more than 0.026. With U2A C80U the nonsense suppression was 0.0354. Work on C1A C5U U17A U55A yielded a nonsense suppression of no more than 0.026. Work on C1U G26A yielded a nonsense suppression of no more than 0.026. C1A U4G C27U gave a nonsense suppression of no more than 0.026. For C1U G67C, the nonsense suppression was no more than 0.026. C1G U20C showed a nonsense suppression of 0.0266. For C1A A13U, the nonsense suppression was no more than 0.026. U2G G28U U35C gave a nonsense suppression of no more than 0.026. In the case of U2A G73A, the nonsense suppression is reported as 0.0508. With U2C A31G C72U the nonsense suppression was no more than 0.026. In the case of C1A U2A U35C U70A, the nonsense suppression is reported as no more than 0.026. For C1A A31U G84A G88A, the nonsense suppression was no more than 0.026. U2C A89U showed a nonsense suppression of no more than 0.026. U2A U4G G18A showed a nonsense suppression of no more than 0.026. C1U G7C G69C G85C showed a nonsense suppression of no more than 0.026. C3A U20C U55C gave a nonsense suppression of no more than 0.026. Variant C1G C64A has a nonsense suppression of no more than 0.026. For U2C G32A A54G, the nonsense suppression was no more than 0.026. C1U G6A C64G gave a nonsense suppression of no more than 0.026. Variant C3A C29U A87G has a nonsense suppression of no more than 0.026. U2G G10A C11G U20G A33G showed a nonsense suppression of no more than 0.026. U2A A31U A33G U58A gave a nonsense suppression of no more than 0.026. Work on C1U U2G G18U yielded a nonsense suppression of no more than 0.026. Work on C3G U8G U21C C34U yielded a nonsense suppression of no more than 0.026. For C3G C56G, the nonsense suppression was no more than 0.026. Variant U2A C34A G78U G86U has a nonsense suppression of no more than 0.026. For U2A C29U, the nonsense suppression was 0.0437. Work on U2A U4C U16C yielded a nonsense suppression of 0.0971. With C1A A62G A74C G84A the nonsense suppression was no more than 0.026. C3G U55C gave a nonsense suppression of 0.152. Variant C1G C5G A31C G73A has a nonsense suppression of no more than 0.026. With C1A C80U the nonsense suppression was 0.0314. U2C A24C showed a nonsense suppression of 0.0326. Variant U2A C34G G85C A89C has a nonsense suppression of 0.25. C3G A31C C68G C77U gave a nonsense suppression of no more than 0.026. In the case of U2A C27U, the nonsense suppression is reported as 0.0357. C3U gave a nonsense suppression of 0.739. With C1G U16A the nonsense suppression was 0.777. With C1G U8G U63C G73U the nonsense suppression was no more than 0.026. C1U C5U U22C U63C gave a nonsense suppression of no more than 0.026. Variant C3G G84U has a nonsense suppression of no more than 0.026. Variant U2G U16G U22G A23U has a nonsense suppression of no more than 0.026. Variant C1G G61A U76C has a nonsense suppression of 0.0371. Work on C1U U17G yielded a nonsense suppression of no more than 0.026. With C3G U8G the nonsense suppression was no more than 0.026. With C1U U2C A54C G61U U76A the nonsense suppression was no more than 0.026. In the case of C3A U35C, the nonsense suppression is reported as no more than 0.026. In the case of C3A U35A, the nonsense suppression is reported as no more than 0.026. In the case of C3A U35G, the nonsense suppression is reported as no more than 0.026. For C1A A54G A62U, the nonsense suppression was no more than 0.026. Variant C1G G10C C29U C34G A89G has a nonsense suppression of no more than 0.026. For C3G U4C, the nonsense suppression was 0.399. In the case of C3G U4G, the nonsense suppression is reported as 0.0277. With U2C U17A the nonsense suppression was 0.0435. Work on U2C G6U C29U yielded a nonsense suppression of no more than 0.026. In the case of C1G G61A G78U A87C, the nonsense suppression is reported as no more than 0.026. With C1U A14G A31G U58G the nonsense suppression was no more than 0.026. U2C C5G gave a nonsense suppression of no more than 0.026. Work on U2C C5A yielded a nonsense suppression of no more than 0.026. For C1U C3A C29A, the nonsense suppression was no more than 0.026. U2A C29A C56A A60U showed a nonsense suppression of no more than 0.026. U2C gave a nonsense suppression of 0.185. With U2G A23G G66A the nonsense suppression was no more than 0.026. Variant C1A G67C C72A has a nonsense suppression of no more than 0.026. C3U A23U A30C showed a nonsense suppression of no more than 0.026. In the case of C3A G67U, the nonsense suppression is reported as no more than 0.026. With C1A U35G the nonsense suppression was no more than 0.026. In the case of U2G C77U, the nonsense suppression is reported as no more than 0.026. U2G C77G showed a nonsense suppression of no more than 0.026. Work on C1A G85U yielded a nonsense suppression of 0.03. Variant C3A A89G has a nonsense suppression of no more than 0.026. With C3A G6A U71G the nonsense suppression was no more than 0.026. With C1U G7A the nonsense suppression was no more than 0.026. With C1G A13U G25U G59C the nonsense suppression was no more than 0.026. With C3A C72A the nonsense suppression was no more than 0.026. For U2C U4C A13G, the nonsense suppression was 0.205. In the case of U2C A30U A31G A62G G67A G86C, the nonsense suppression is reported as no more than 0.026. Variant C1U A23G C29U C64G has a nonsense suppression of no more than 0.026. C3U A24C showed a nonsense suppression of 0.0575. Variant C1G U4G G78C has a nonsense suppression of no more than 0.026. With U2C A23G A62C G67A the nonsense suppression was no more than 0.026. For C3U A13U, the nonsense suppression was 0.194. C3U A13C gave a nonsense suppression of 0.184. With U2A C34U the nonsense suppression was no more than 0.026. In the case of C3A A13C, the nonsense suppression is reported as 0.0261. C3A A13U gave a nonsense suppression of 0.0379. For C1U G66U G86A, the nonsense suppression was no more than 0.026. In the case of U2A G65C, the nonsense suppression is reported as no more than 0.026. In the case of U2C U20C A24U, the nonsense suppression is reported as no more than 0.026. Variant U2A G61A has a nonsense suppression of 0.0448. C1U U71G gave a nonsense suppression of no more than 0.026. Variant U2G U55G has a nonsense suppression of no more than 0.026. Variant U2G U55C has a nonsense suppression of 0.053. C3G G15C U58G G88C showed a nonsense suppression of 0.344. Variant C1A C3A U8A G88A has a nonsense suppression of no more than 0.026. Variant C3G A14U G18U has a nonsense suppression of no more than 0.026. Variant C3A G28A G73A A74G has a nonsense suppression of no more than 0.026. For C3U A31U, the nonsense suppression was no more than 0.026. For C3U A31G, the nonsense suppression was 0.0805. C1U C3G G86A gave a nonsense suppression of no more than 0.026. U2A A33G gave a nonsense suppression of no more than 0.026. C3G C77A showed a nonsense suppression of no more than 0.026. For C3A U4C, the nonsense suppression was 0.191.
